The results in this text go back to ChEMBL document CHEMBL1151472, “In vitro interactions between tacrolimus and azoles against Candida albicans determined by different methods” (2008).

The structures appear in SMILES notation. Converted amounts (≈) assume the structure as drawn.

Assay type in all cases: functional
The test system of test [1] is Candida albicans. As to the kind of experiment: Antimicrobial activity against azole-resistant Candida albicans isolate CA10 assessed as growth at 4 ug/ml cotreated with 0.125 ug/ml calcineurin signaling inhibitor Tacrolimus after 48 hrs by microdilution checkboard technique relative to control. Also on record: scale not given: the % may be the effect or the level left. In short, it runs like this: (§1)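 CA10 in RPMI 1640 with 2% dextrose and 0.165 M MOPS, pH 7.0. Checkerboard used twofold dilutions, with azole alone in row H and the drug-free growth control in well H1. Final inoculum was 2.5 × 10^3 CFU/ml, incubated 35°C for 48 h, with OD read at 492 nm. Growth % = background-subtracted well OD / drug-free well OD. Run in triplicate on different days.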

In test [2] the test system is Candida albicans. Description: Antimicrobial activity against azole-resistant Candida albicans isolate CA10 assessed as growth at 4 ug/ml cotreated with 0.063 ug/ml calcineurin signaling inhibitor Tacrolimus after 48 hrs by microdilution checkboard technique relative to control. Also on record: scale not given: the % may be the effect or the level left. In short, it runs like this:
as §1

In test [3] the test system is Candida albicans. Description: Antimicrobial activity against azole-resistant Candida albicans isolate CA10 assessed as growth at 1 ug/ml cotreated with 0.031 ug/ml calcineurin signaling inhibitor tacrolimus after 48 hrs by microdilution checkerboard technique relative to control. Also on record: scale not given: the % may be the effect or the level left. Put shortly:
(§2)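 Checkerboard microdilution in RPMI 1640 (pH 7.0, 2% dextrose, 0.165 M MOPS). Azole dilutions run along columns and FK506 along rows, at 4× final concentration. Final inoculum 2.5 × 10^3 CFU/ml from Sabouraud-subcultured cells. Incubated 35°C for 48 h; OD read at 492 nm. Background from microorganism-free plates subtracted. Growth % = well OD / drug-free well OD. Triplicate on different days, values averaged.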

Test [4] has as its system Candida albicans. Description: Antimicrobial activity against azole-resistant Candida albicans isolate CA10 assessed as growth at 32 ug/ml cotreated with 0.002 ug/ml calcineurin signaling inhibitor Tacrolimus after 48 hrs by microdilution checkboard technique relative to control. Also on record: scale not given: the % may be the effect or the level left. In short, it runs like this: as §1

For test [5], the system named is Candida albicans. Description: Antimicrobial activity against azole-resistant Candida albicans isolate CA10 assessed as growth at 128 ug/ml after 48 hrs by microdilution checkerboard technique relative to control. In short, it runs like this:
(§3)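 Checkerboard microdilution in MOPS-buffered RPMI 1640 (pH 7.0, 2% dextrose). Final ranges: azole 0.125–128 μg/ml (FLC) or 0.008–8 μg/ml (ITR, VRC), tacrolimus 0.002–0.125 μg/ml; solvent 1% in single-drug wells. Inoculum 2.5 × 10^3 CFU/ml, 35°C, 48 h. Growth % = background-subtracted OD492 of each well / drug-free well. Triplicate on different days.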

Test [6] has as its system Candida albicans. As to the kind of experiment: Antimicrobial activity against azole-resistant Candida albicans isolate CA10 assessed as growth at 4 ug/ml co-treated with 0.031 ug/ml calcineurin signaling inhibitor tacrolimus after 48 hrs by microdilution checkboard technique relative to control. Also on record: scale not given: the % may be the effect or the level left. Put shortly: as §2

The subject of test [7] is Candida albicans. As to the kind of experiment: Antimicrobial activity against azole-resistant Candida albicans isolate CA10 assessed as growth at 64 ug/ml co-treated with 0.016 ug/ml calcineurin signaling inhibitor tacrolimus after 48 hrs by microdilution checkboard technique relative to control. Also on record: scale not given: the % may be the effect or the level left. In short, it runs like this:
as §1

Test [8] relates to Candida albicans. Description: Antimicrobial activity against azole-resistant Candida albicans isolate CA10 assessed as growth at 16 ug/ml cotreated with 0.008 ug/ml calcineurin signaling inhibitor tacrolimus after 48 hrs by microdilution checkerboard technique relative to control. Also on record: scale not given: the % may be the effect or the level left. In short, it runs like this: as §3

Test [9] relates to Candida albicans. Description: Antimicrobial activity against azole-susceptible Candida albicans isolate CA5 co-treated with calcineurin signaling inhibitor tacrolimus after 48 hrs by microdilution checkerboard technique. To be noted: isolate CA5, 48 h. In short, it runs like this: (§4)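 Checkerboard microdilution in MOPS-buffered RPMI 1640 (pH 7.0, 2% dextrose) with 2.5 × 10^3 CFU/ml for 48 h at 35°C. Final FK506 was 0.002–0.125 μg/ml. Azole finals were FLC 0.125–128 μg/ml, and ITR and VRC 0.008–8 μg/ml. MIC80 is an 80% OD492 decrease vs drug-free control. Interaction was scored by FICI (synergy ≤0.5, antagonism >4) and by ΔE from triplicates.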

The test system of test [10] is Candida albicans. As to the kind of experiment: Antimicrobial activity against azole-resistant Candida albicans isolate CA10 assessed as growth at 0.5 ug/ml co-treated with 0.031 ug/ml calcineurin signaling inhibitor tacrolimus after 48 hrs by microdilution checkboard technique relative to control. Also on record: scale not given: the % may be the effect or the level left. In short, it runs like this: as §2

The test system of test [11] is Candida albicans. As to the kind of experiment: Antimicrobial activity against azole-resistant Candida albicans isolate CA10 assessed as growth at 0.004 ug/ml after 48 hrs by microdilution checkerboard technique relative to control. Put shortly:
as §3

In test [12] the test system is Candida albicans. Description: Antimicrobial activity against azole-resistant Candida albicans isolate CA10 assessed as growth at 16 ug/ml co-treated with 0.002 ug/ml calcineurin signaling inhibitor tacrolimus after 48 hrs by microdilution checkboard technique relative to control. Also on record: scale not given: the % may be the effect or the level left. Put shortly: as §3

For test [13], the system named is Candida albicans. Description: Antimicrobial activity against azole-resistant Candida albicans isolate CA10 assessed as growth at 32 ug/ml after 48 hrs by microdilution checkerboard technique relative to control. In short, it runs like this: as §3
For test [14], the system named is Candida albicans. Description: Antimicrobial activity against azole-resistant Candida albicans isolate CA10 assessed as growth at 32 ug/ml co-treated with 0.125 ug/ml calcineurin signaling inhibitor tacrolimus after 48 hrs by microdilution checkboard technique relative to control. Also on record: scale not given: the % may be the effect or the level left. In short, it runs like this: as §1

The test system of test [15] is Candida albicans. Description: Antimicrobial activity against azole-resistant Candida albicans isolate CA10 after 48 hrs by broth microdilution method. To be noted: isolate CA10, 48 h. In short, it runs like this: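 Broth microdilution per CLSI M27-A2 in RPMI 1640 (pH 7.0, 2% dextrose, 0.165 M MOPS), final inoculum 2.5 × 10^3 CFU/ml; 35°C without shaking for 48 h. Read visually (0–5 scale) and by OD 492 nm; MIC80 = lowest concentration giving 80% drop in absorbance versus drug-free control. Triplicate.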

Test [16] concerns Candida albicans. Description: Antimicrobial activity against azole-resistant Candida albicans isolate CA135 cotreated with calcineurin signaling inhibitor Tacrolimus after 48 hrs by microdilution checkerboard technique. Conditions: isolate CA135, 48 h. Put shortly: as §4
For test [17], the system named is Candida albicans. Description: Antimicrobial activity against azole-resistant Candida albicans isolate CA10 assessed as growth at 1 ug/ml cotreated with 0.016 ug/ml calcineurin signaling inhibitor tacrolimus after 48 hrs by microdilution checkerboard technique relative to control. Also on record: scale not given: the % may be the effect or the level left. Put shortly: as §3

Test [18] deals with Candida albicans. Description: Antimicrobial activity against azole-susceptible Candida albicans isolate CA129 co-treated with calcineurin signaling inhibitor tacrolimus after 48 hrs by microdilution checkerboard technique. Conditions: isolate CA129, 48 h. In short, it runs like this:
as §4

In test [19] the test system is Candida albicans. Description: Antimicrobial activity against azole-resistant Candida albicans isolate CA10 assessed as growth at 2 ug/ml cotreated with 0.002 ug/ml calcineurin signaling inhibitor tacrolimus after 48 hrs by microdilution checkerboard technique relative to control. Also on record: scale not given: the % may be the effect or the level left. In short, it runs like this:
as §3

For test [20], the system named is Candida albicans. As to the kind of experiment: Antimicrobial activity against azole-resistant Candida albicans isolate CA10 assessed as growth at 16 ug/ml after 48 hrs by microdilution checkerboard technique relative to control. In short, it runs like this: as §3
Test [21] has as its system Candida albicans. As to the kind of experiment: Antimicrobial activity against azole-resistant Candida albicans isolate CA16 cotreated with calcineurin signaling inhibitor Tacrolimus after 48 hrs by microdilution checkerboard technique. To be noted: isolate CA16, 48 h. Put shortly: as §4
Test [22] relates to Candida albicans. As to the kind of experiment: Antimicrobial activity against azole-resistant Candida albicans isolate CA10 assessed as growth at 8 ug/ml co-treated with 0.008 ug/ml calcineurin signaling inhibitor tacrolimus after 48 hrs by microdilution checkboard technique relative to control. Also on record: scale not given: the % may be the effect or the level left. In short, it runs like this: as §1

For test [23], the system named is Candida albicans. As to the kind of experiment: Antimicrobial activity against azole-resistant Candida albicans isolate CA10 assessed as growth at 128 ug/ml co-treated with 0.031 ug/ml calcineurin signaling inhibitor tacrolimus after 48 hrs by microdilution checkboard technique relative to control. Also on record: scale not given: the % may be the effect or the level left. In short, it runs like this:
as §2

Consider `OC(Cn1cncn1)(Cn1cncn1)c1ccc(F)cc1F` [FLUCONAZOLE], for which the Activity came out at 5% in the test with Candida albicans [1]; 13% in the test on Candida albicans [2]; 17% with Candida albicans [3]; 36% in the test on Candida albicans [4]; 48% in the test on Candida albicans [5]; 16% in the test on Candida albicans [6]. For the same compound, the Activity in the test on Candida albicans [7] came out at 16%; in the test with Candida albicans [8], 24%; in the test on Candida albicans [10] it was 19%; in the test with Candida albicans [11], 99%; in the test on Candida albicans [12], 35%; with Candida albicans [13], 48%. Moreover, the Activity is 0% in the test on Candida albicans [14]; 24% in the test with Candida albicans [17]; 48% in the test with Candida albicans [19]; 50% with Candida albicans [20]; 28% in the test with Candida albicans [22]; 14% with Candida albicans [23]. Further, the minimal inhibitory concentration (MIC) with Candida albicans [9] came out at 0.25 µg/mL; against Candida albicans [15] it was 256 µg/mL (≈ 836 µM); in the test with Candida albicans [16], 0.25 µg/mL; in the test with Candida albicans [18], 0.25 µg/mL; in the test on Candida albicans [21] it was 0.5 µg/mL.
